These results are taken from ChEMBL document CHEMBL4480403, “DDX3X Helicase Inhibitors as a New Strategy To Fight the West Nile Virus Infection” (J Med Chem, 2019).

Each structure is given as a SMILES string. Activity calls are given as the source filed them. The calls are words filed in the database; no cut-off is given here.

What is called Papp is a coefficient for how fast a substance crosses the barrier. The term IC50 denotes the midpoint of a concentration-inhibition curve. For orientation: EC50 means the concentration that produces a half-maximal response. The inhibition is the percentage by which the read-out fell short of the control.

Series [1] is described as follows: Apparent permeability of the compound by PAMPA. The series is classed as ADME. In short, it runs like this:
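PAMPA: 0.5 mM donor solution in pH 7.4 phosphate buffer, diluted from 1 mM DMSO stock. Filter coated with 1% phosphatidylcholine in dodecane; acceptor 50% DMSO in buffer. Incubated 5 h at room temperature with shaking. Donor and acceptor quantified by LC-UV at 280 nm and Papp calculated. Three plates on different days.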
In general terms: PAMPA measures passive passage across an artificial lipid membrane.

For a further series, the system named is Huh-7. In words: Cytotoxicity against human HuH7 cells after 3 days by MTT assay. The following applies: Homo sapiens, Huh-7, 72 h. In kind it is cell-based. An outline of the steps: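 Huh7 cells (2.5 × 10^4 per well) adhered overnight. Confluent monolayers washed, then treated with compound (final 100–0.01 μM) or DMSO control for 3 days at 37°C. Viability by MTT, absorbance 570 nm, expressed relative to DMSO-treated cells.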

The subject of series [2] is West Nile virus. In words: Antiviral activity against West Nile virus infected in human HuH7 cells assessed as reduction in genomic RNA at 1 uM added at 3 hrs hrs post viral infection by PCR analysis. The series is classed as functional, organism-based. An outline of the steps: (§1)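 Huh7 cells infected with WNV at MOI 0.1; compound at 1 µM added 1 h or 3 h after infection. Total RNA (200 ng) reverse-transcribed with strand-specific primers for genomic or complementary WNV RNA, then quantified by real-time PCR against plasmid standards. Detection limit 10 copies. Means with standard deviation.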

In series [3] the test system is West Nile virus. In words: Antiviral activity against West Nile virus infected in human HuH7 cells at 1 to 10 uM added before 2 hrs post infection by crystal violet staining based plaque reduction assay. In kind it is functional, organism-based. An outline of the steps: (§2)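 Huh7 cells infected with WNV at MOI 0.1; compound at 1 µM and 10 µM added at various times relative to infection. Read-out by viral plaque reduction assay. Means with standard deviation.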

The nature of series [4]: Metabolic stability in human liver microsomes at 50 uM after 60 mins in presence of NADPH-generating system by LC-UV-MS analysis. In kind it is ADME, Microsome. The following applies: read-out: Stability. An outline of the steps: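 Compound at 50 μM final (DMSO ≤2%) incubated with human liver microsomes (0.2 mg/mL) and NADPH-generating system in 125 mM phosphate buffer pH 7.4, 37 °C, 60 min. Remaining compound measured by LC-ESI-MS in positive ion mode, with UV at 280 nm.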

In series [5] the test system is West Nile virus. In words: Antiviral activity against West Nile virus infected in human HuH7 cells incubated for 4 days by crystal violet staining based plaque reduction assay. In kind it is functional, organism-based. The following applies: Huh-7, 96 h. An outline of the steps:
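Huh7 cells (2.5 × 10^5 per well, overnight) infected with lineage 2 WNV at MOI 0.1 for 1 h at 37°C, washed, then compound added in 10-fold dilutions (final 100–0.01 μM) with DMSO as virus control. Agarose overlay, 4 days at 37°C, methanol fixation, crystal violet staining. PFU relative to DMSO; IC50 by exponential fit at 50% PFU. Duplicates, repeated at least twice.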
A general note: In a plaque reduction assay, fewer plaques than in the control indicate reduced infectivity or spread.

A further series has as its system A549. In words: Cytotoxicity against human A549 cells after 3 days by MTT assay. In kind it is cell-based. The conditions noted are these: A549, 72 h. An outline of the steps: (§3)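 Confluent monolayers were washed with PBS and treated in DMEM with DMSO alone (control) or compound at final 100, 10, 1, 0.1, 0.01 μM. Cells were incubated 3 days at 37°C, then given MTT with absorbance read at 570 nm. Cytotoxicity was taken as the OD ratio of treated to DMSO wells, and CC50 was the concentration killing 50% of uninfected cells.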
For orientation: Tetrazolium dyes change colour on reduction, which living cells bring about.

Series [6] has as its system West Nile virus. In words: Antiviral activity against West Nile virus infected in human HuH7 cells assessed as reduction in capsid protein levels at 1 uM added at 3 hrs post infection by SDS-PAGE analysis. The series is classed as functional, organism-based. An outline of the steps:
(§4)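 Huh7 cells were infected with WNV at MOI 0.1, with compound at 1 µM added 1 h or 3 h after infection; a no-compound infected control was run alongside. Cell lysates were run on 10% SDS-PAGE and immunoblotted with anti-capsid polyclonal antibody, then peroxidase-conjugated anti-rabbit IgG.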

Series [7] relates to West Nile virus. The experiment in a line: Antiviral activity against West Nile virus infected in human HuH7 cells assessed as reduction in capsid protein levels at 1 uM added at 1 hr post infection by SDS-PAGE analysis. The series is classed as functional, organism-based. In short, it runs like this: as §4
For series [8], the system named is West Nile virus. The experiment in a line: Antiviral activity against West Nile virus infected in African green monkey Vero cells incubated for 4 days by crystal violet staining based plaque reduction assay. The series is classed as functional, organism-based. The conditions noted are these: 96 h. An outline of the steps: (§5)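 Cell monolayers at 80–90% confluence were infected with WNV lineage 2 strain at MOI 0.1 for 1 h at 37°C with 5% CO2, then washed. DMSO vehicle or compound (final 100, 10, 1, 0.1, 0.01 μM) was added in duplicate under a 0.5% agarose overlay. Ribavirin served as reference. After methanol fixation and 0.1% crystal violet staining, PFU were expressed relative to DMSO control. IC50 was interpolated at 50% PFU; experiments were repeated at least twice.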

For series [9], the system named is West Nile virus. The experiment in a line: Antiviral activity against West Nile virus infected in human HuH7 cells at 1 to 10 uM added after 3 hrs post infection by crystal violet staining based plaque reduction assay. The series is classed as functional, organism-based. In short, it runs like this: as §2
Series [10] deals with ATP-dependent RNA helicase DDX3X (Homo sapiens, UniProt O00571). The experiment in a line: Inhibition of full length His-tagged human DDX3X expressed in Escherichia coli assessed as reduction in DDX3X helicase activity using FAM-labeled double stranded RNA as substrate after 40 mins by FRET assay relative to control. In short, it runs like this: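 Recombinant His-tagged full-length DDX3X expressed in E. coli, Ni-NTA purified. Unwinding of FAM-labelled dsRNA, with capture strand at 100 nM, in Tris-HCl pH 8, 70 mM KCl, 2 mM MgCl2, 2 mM DTT, 2 mM ATP. Started with DDX3X, 37°C, 40 min, fluorescence read every 30 s. Initial slope gives unwinding rate; IC50 by nonlinear regression of triplicates.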
Sequence of ATP-dependent RNA helicase DDX3X (O00571 2-662 limits assumed): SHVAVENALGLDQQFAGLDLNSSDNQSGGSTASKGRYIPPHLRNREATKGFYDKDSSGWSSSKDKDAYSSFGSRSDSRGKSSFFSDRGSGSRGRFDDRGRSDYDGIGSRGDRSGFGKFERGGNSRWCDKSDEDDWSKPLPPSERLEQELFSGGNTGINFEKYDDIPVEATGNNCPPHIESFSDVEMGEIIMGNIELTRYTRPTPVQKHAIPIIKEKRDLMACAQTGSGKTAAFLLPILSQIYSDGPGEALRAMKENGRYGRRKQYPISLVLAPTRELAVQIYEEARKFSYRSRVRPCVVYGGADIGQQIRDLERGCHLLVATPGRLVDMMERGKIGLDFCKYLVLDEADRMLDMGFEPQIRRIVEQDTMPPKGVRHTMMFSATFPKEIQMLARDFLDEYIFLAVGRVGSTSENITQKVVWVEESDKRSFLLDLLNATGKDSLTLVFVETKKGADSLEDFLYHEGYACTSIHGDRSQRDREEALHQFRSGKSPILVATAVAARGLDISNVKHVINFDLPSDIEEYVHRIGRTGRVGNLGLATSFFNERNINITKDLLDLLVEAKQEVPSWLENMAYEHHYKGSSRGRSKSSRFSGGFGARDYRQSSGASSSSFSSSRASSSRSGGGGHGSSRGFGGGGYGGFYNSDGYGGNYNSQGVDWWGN

The subject of series [11] is West Nile virus. The experiment in a line: Antiviral activity against West Nile virus infected in human A549 cells incubated for 4 days by crystal violet staining based plaque reduction assay. In kind it is functional, organism-based. The conditions noted are these: A549, 96 h. An outline of the steps: as §5
For a further series, the system named is Vero. In words: Cytotoxicity against African green monkey Vero cells after 3 days by MTT assay. In kind it is cell-based. The conditions noted are these: Chlorocebus sabaeus, 72 h. In short, it runs like this: as §3
The subject of series [12] is West Nile virus. The experiment in a line: Antiviral activity against West Nile virus infected in human HuH7 cells assessed as reduction in genomic RNA at 1 uM added at 1 hr post viral infection by PCR analysis. The series is classed as functional, organism-based. In short, it runs like this: as §1
Series [13] relates to West Nile virus. The experiment in a line: Antiviral activity against West Nile virus infected in human HuH7 cells assessed as reduction in complementary RNA at 1 uM added at 1 hr post viral infection by PCR analysis. In kind it is functional, organism-based. An outline of the steps:
as §1

For series [14], the target named is T1, ATP-dependent RNA helicase DDX1 (Homo sapiens, UniProt Q92499).
T1 sequence (Q92499 whole entry): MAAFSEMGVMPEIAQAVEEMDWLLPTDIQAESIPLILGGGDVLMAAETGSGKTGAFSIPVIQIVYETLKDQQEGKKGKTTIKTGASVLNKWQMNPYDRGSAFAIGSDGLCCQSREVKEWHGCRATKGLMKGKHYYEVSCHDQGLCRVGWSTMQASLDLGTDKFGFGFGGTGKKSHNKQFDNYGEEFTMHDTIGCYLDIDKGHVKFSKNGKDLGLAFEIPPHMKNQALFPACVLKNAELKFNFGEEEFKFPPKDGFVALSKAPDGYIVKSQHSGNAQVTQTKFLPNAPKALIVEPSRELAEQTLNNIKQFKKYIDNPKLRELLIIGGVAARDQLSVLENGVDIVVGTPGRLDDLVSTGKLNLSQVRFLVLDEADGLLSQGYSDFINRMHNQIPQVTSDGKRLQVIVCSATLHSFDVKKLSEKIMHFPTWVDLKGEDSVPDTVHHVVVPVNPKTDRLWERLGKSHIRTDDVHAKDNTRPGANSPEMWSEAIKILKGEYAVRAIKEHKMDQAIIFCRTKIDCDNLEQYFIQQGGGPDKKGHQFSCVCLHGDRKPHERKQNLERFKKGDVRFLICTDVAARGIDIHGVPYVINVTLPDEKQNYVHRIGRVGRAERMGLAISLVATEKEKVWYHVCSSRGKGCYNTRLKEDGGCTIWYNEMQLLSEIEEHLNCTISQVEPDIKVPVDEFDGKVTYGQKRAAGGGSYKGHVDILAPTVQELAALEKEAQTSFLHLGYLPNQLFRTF
In words: Inhibition of human DDX1 helicase activity.

Regarding `CCCCc1cn(-c2cccc(S(=O)(=O)Nc3ccccc3C(F)(F)F)c2)nn1`, the apparent permeability coefficient (Papp) in series [1] came to 0.21 ×10⁻⁶ cm/s. In addition, the IC50 in the series on Huh-7 was > 200 µM; in the series with A549 it was 21.3 µM; in the series on Vero, > 200 µM; in [14] it was > 200 µM. For the same molecule, the outcome in the series with West Nile virus [2], in the series on West Nile virus [6] and in the series with West Nile virus [9] was inactive. Moreover, the outcome with West Nile virus [3], with West Nile virus [7], with West Nile virus [12] and in the series on West Nile virus [13] was Active. For the same molecule, the remaining at 1 h, 50 µM in series [4] turned out to be 99%. The half-maximal effective concentration (EC50) with West Nile virus [5] was found to be 23.1 µM; in the series with West Nile virus [8], 12 µM; in the series on West Nile virus [11], 3.4 µM. Further, the inhibition in [10] came to 98%.
